Source: ChEMBL document CHEMBL4834426, “Antimalarial Benzimidazole Derivatives Incorporating Phenolic Mannich Base Side Chains Inhibit Microtubule and Hemozoin Formation: Structure-Activity Relationship and In Vivo Oral Efficacy Studies” (J Med Chem, 2021)
In brackets after ≈: the same amount, converted by molar mass. Activity calls are given as the source filed them. No cut-off for these calls is given here.

Key:
Plasmodium falciparum [1] = test: Antimalarial activity against asexual blood stage drug-sensitive Plasmodium falciparum NF54 infected in erythrocytes assessed as reduction in parasitemia incubated up to 72 hrs by [3H]hypoxanthine incorporation assay; type: functional, organism-based
Outline: (§1)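 [³H]-Hypoxanthine incorporation assay (modified) on asexual blood-stage P. falciparum in vitro. IC₅₀ values are means of ≥2 independent experiments.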

Plasmodium falciparum [2] = test: Antimalarial activity against asexual blood stage multi drug-resistant Plasmodium falciparum K1 infected in erythrocytes assessed as reduction in parasitemia incubated up to 72 hrs by [3H]hypoxanthine incorporation assay; type: functional, organism-based; outline: as §1
[3] = Resistance index, ratio of IC50 for antimalarial activity against asexual blood stage multi drug-resistant Plasmodium falciparum K1 to IC50 for antimalarial activity against asexual blood stage drug-sensitive Plasmodium falciparum NF54; type: functional
Outline: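 Resistance index is IC₅₀(K1)/IC₅₀(NF54). Both IC₅₀s came from the [³H]-hypoxanthine incorporation assay, as means of ≥2 independent experiments.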

Plasmodium falciparum [4] = test: Antiplasmodial activity against […] Plasmodium falciparum NF54 early gametocytes transfected with GFP-Luc […] at 5 uM incubated for 48 hrs by microscopy based luciferase reporter gene assay relative to control; type: functional
Outline: (§2)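 NF54-Pfs16-GFP-Luc gametocytes, assays set up day 5 (early, stage II/III) or day 10 (late, stage IV/V). Culture at 2−3% gametocytemia, 1.5% hematocrit, 48 h drug exposure at 37 °C under 90% N₂/5% O₂/5% CO₂. Lysates mixed with luciferin; bioluminescence read with 10 s integration. Dual-point: one biological repeat in technical triplicate. Methylene blue (5 μM) reference.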

Plasmodium falciparum [5] = test: Antiplasmodial activity against […] Plasmodium falciparum NF54 early gametocytes transfected with GFP-Luc […] at 1 uM incubated for 48 hrs by microscopy based luciferase reporter gene assay relative to control; type: functional; outline: as §2
Plasmodium falciparum [6] = test: Antiplasmodial activity against […] Plasmodium falciparum NF54 late gametocytes transfected with GFP-Luc […] at 5 uM incubated for 48 hrs by microscopy based luciferase reporter gene assay relative to control; type: functional; outline: as §2
Plasmodium falciparum [7] = test: Antiplasmodial activity against […] Plasmodium falciparum NF54 late gametocytes transfected with GFP-Luc […] at 1 uM incubated for 48 hrs by microscopy based luciferase reporter gene assay relative to control; type: functional; outline: as §2
CHO = test: Cytotoxicity against CHO cells assessed as inhibition of cell viability by MTT assay; type: cell-based; conditions: Cricetulus griseus
[8] = Selectivity index, ratio of IC50 for Cytotoxicity against CHO cells assessed as inhibition of cell viability by MTT assay to IC50 for antimalarial activity against asexual blood stage Plasmodium falciparum NF54 assessed as reduction in parasitemia incubated up to 72 hrs by [3H]hypoxanthine incorporation assay; type: toxicity, cell-based; conditions: hamster, read-out: Selectivity Index
Outline: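 Selectivity index is IC₅₀(CHO)/IC₅₀(NF54). […] IC₅₀ came from nonlinear dose-response fitting. Parasite IC₅₀ came from the [³H]-hypoxanthine assay.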

[9] = Metabolic stability in mouse liver microsomes assessed as compound remaining at 1 uM incubated for 30 mins by LC-MS/MS analysis; type: ADME, Microsome; conditions: read-out: Stabilty
Outline: (§3)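 Single-point design: 1 μM compound with 0.4 mg/mL liver microsomes in 0.1 M phosphate buffer pH 7.4 for 30 min. Quenched with ice-cold acetonitrile containing carbamazepine internal standard, centrifuged, analyzed by LC−MS/MS. Percent remaining from internal-standard-corrected peak areas at 30 min versus 0 min. Propranolol, midazolam and MMV390048 as controls.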

[10] = Metabolic stability in rat liver microsomes assessed as compound remaining at 1 uM incubated for 30 mins by LC-MS/MS analysis; type: ADME, Microsome; conditions: read-out: Stabilty; outline: as §3
[11] = Metabolic stability in human liver microsomes assessed as compound remaining at 1 uM incubated for 30 mins by LC-MS/MS analysis; type: ADME, Microsome; conditions: read-out: Stabilty; outline: as §3
[12] = Kinetic solubility of the compound in pH 6.5 incubated for 24 hrs by HPLC-DAD analysis; type: physicochemical; conditions: buffer, read-out: Kinetic_solubility
Outline: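 Miniaturized shake-flask method. 10 mM DMSO stock dried down, phosphate buffer pH 6.5 added, shaken 24 h at 25 °C. Centrifuged 3500g for 15 min; supernatant analyzed by HPLC-DAD against 10−220 μM DMSO calibration curve. Reserpine, hydrocortisone and MMV390048 as controls.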

Plasmodium berghei = test: Antimalarial activity against GFP-transfected Plasmodium berghei ANKA infected in NMRI mouse model assessed as reduction in parasitemia at 50 mg/kg, po dosed 4 times relative to control; type: functional; parameters: scale not given: the % may be the effect or the level left
Outline: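 Mice (n = 3) infected with GFP-transfected P. berghei ANKA. Compound in 70% Tween-80/30% ethanol, diluted 10-fold in water, given orally at 4, 24, 48 and 72 h post-infection. Blood taken day 4 (96 h); parasitemia by flow cytometry, detection limit 0.1%. Activity = difference in mean % parasitemia between control and treated, as % of control.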

Hemozoin [13] = test: Inhibition of Beta-hematin in early ring stage Plasmodium falciparum parasitized red blood cells assessed as hemozoin formation formation after 32 hrs by Giemsa staining based haemocytometric counting method
Hemozoin [14] = test: Inhibition of beta-hematin formation […] incubated for 5 hrs by NP40 detergent-mediated assay
Outline: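 Cell-free β-hematin formation assay in NP-40 (305.5 μM) lipid-mimic medium. Compounds from 20 mM stock serially diluted across wells, in duplicate. Hematin suspended in 1 M acetate buffer pH 4.8; plates incubated ~5 h at 37 °C. Then pyridine solution (with HEPES pH 7.4) and acetone added; absorbance at 405 nm. IC₅₀ by curve fit.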

[15] = tested on: Plasmodium falciparum NF54; test: Inhibition of tubulin polymerization in asexual blood stage Plasmodium falciparum NF54 at 600 nM incubated for 24 hrs by tubulin tracker Oregon Green staining method
Outline: (§4)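 Treatment at 600 nM for asexual parasites (~1% parasitemia, 5% hematocrit, sorbitol-synchronized rings) or 2400 nM for early gametocytes (~2% gametocytemia, 2% hematocrit, 20% I/60% II/20% III). 24 h at 37 °C, 90% N₂/5% CO₂/5% O₂, DMSO <0.1%. Stained with 250 nM Tubulin Tracker Oregon Green 488 for 30 min and Hoechst (100 nM) for 10 min. PBS-washed, imaged live by confocal microscopy. Colchicine (20 μM) positive control.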

[16] = tested on: Plasmodium falciparum NF54; test: Inhibition of tubulin polymerization in asexual stage (I) Plasmodium falciparum NF54 early gametocytes at 2400 nM incubated for 24 hrs by tubulin tracker Oregon Green staining method; outline: as §4
[17] = tested on: Plasmodium falciparum NF54; test: Inhibition of tubulin polymerization in asexual stage (II) Plasmodium falciparum NF54 early gametocytes at 2400 nM incubated for 24 hrs by tubulin tracker Oregon Green staining method; outline: as §4
[18] = tested on: Plasmodium falciparum NF54; test: Inhibition of tubulin polymerization in […] Plasmodium falciparum NF54 early gametocytes at 2400 nM incubated for 24 hrs by tubulin tracker Oregon Green staining method; outline: as §4
[19] = Inhibition of tubulin polymerization in asexual blood stage Plasmodium falciparum NF54

CCNCc1cc(Cl)cc(Nc2nc3ccccc3[nH]2)c1O
IC50 (Plasmodium falciparum [1]): 0.3 µM | IC50 (Plasmodium falciparum [2]): 0.88 µM | Ratio IC50 [3]: 2.93 | inhibition at 5 µM (Plasmodium falciparum [4]): 23% | inhibition at 1 µM (Plasmodium falciparum [5]): 0% | inhibition at 5 µM (Plasmodium falciparum [6]): 31% | inhibition at 1 µM (Plasmodium falciparum [7]): 0% | IC50 (CHO): > 50 µM | selectivity ratio at 72 h [8]: > 166 | remaining at 0.5 h, 1 µM [9]: 97% | remaining at 0.5 h, 1 µM [10]: 98% | remaining at 0.5 h, 1 µM [11]: 93% | solubility kinetic at 24 h [12]: 200 µM (≈ 63.4 µg/mL) | Activity (Plasmodium berghei): <40% | Activity (Hemozoin [13]): Active | IC50 (Hemozoin [14]): 12.7 µM | inhibition [15]: Active | inhibition [16]: inactive | inhibition [17]: Active | inhibition [18]: Active

COc1cc2c(c(OC)c1OC)-c1ccc(OC)c(=O)cc1[C@@H](NC(C)=O)CC2 [COLCHICINE]
IC50 [19]: 10 µM

COC(=O)Nc1nc2cc(C(=O)c3cccs3)ccc2[nH]1 [NOCODAZOLE]
IC50 [19]: 17 µM
